In ChEMBL document CHEMBL5154825, “Discovery of V-0219: A Small-Molecule Positive Allosteric Modulator of the Glucagon-Like Peptide-1 Receptor toward Oral Treatment for "Diabesity"” (J Med Chem, 2022):
Active and inactive are the calls of the source. The rule behind the calls is not given here.

Key:
[1] = target: T1, Glucagon-like peptide 1 receptor (Rattus norvegicus, UniProt P32301); experiment: Positive allosteric modulator activity at GLP-1R in rat INS1 beta-cells assessed potentiation of GLP-1(7-36)NH2 induced insulin secretion incubated for 30 mins in presence of high glucose condition by ELISA; type: cell-based
T1 sequence (P32301 whole entry): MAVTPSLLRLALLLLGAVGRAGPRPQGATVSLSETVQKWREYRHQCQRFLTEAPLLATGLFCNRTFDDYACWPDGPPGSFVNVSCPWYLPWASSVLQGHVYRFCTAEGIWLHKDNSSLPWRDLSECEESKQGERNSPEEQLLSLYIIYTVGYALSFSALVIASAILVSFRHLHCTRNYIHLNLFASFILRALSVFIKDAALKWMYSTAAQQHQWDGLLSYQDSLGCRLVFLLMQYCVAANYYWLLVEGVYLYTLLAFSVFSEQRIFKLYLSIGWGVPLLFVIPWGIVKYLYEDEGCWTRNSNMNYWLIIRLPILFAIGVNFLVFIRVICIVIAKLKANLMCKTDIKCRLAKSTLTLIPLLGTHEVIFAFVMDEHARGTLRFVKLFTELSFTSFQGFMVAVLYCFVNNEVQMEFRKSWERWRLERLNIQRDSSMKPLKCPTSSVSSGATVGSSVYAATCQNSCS

[2] = Toxicity in Wistar rat assessed anxiety like behavior at 0.5 to 1 mg/kg, ip measured after 30 mins by elevated plus-maze analysis; type: organism-based; details: in vivo, 0.5 h, dose 0.5-1 mg/kg
Method in brief: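 Male Wistar rats, naive to the maze, were handled for 7 days. Compound at 0.5 or 1 mg/kg ip in saline/DMSO (0.2%). 30 min after dosing, each rat was placed in the maze centre facing an open arm, and open-arm entries and % time in open arms were scored over 5 min. No retesting; 8 animals.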

[3] = Effective permeability of compound in PBS buffer at pH 7.4 at 50 to 100 uM after 5 hrs by PAMPA; type: ADME; details: pH 7.4, 5 h, dose 50-100 µM
[4] = Toxicity in Wistar rat assessed hypolocomotion at 0.5 to 1 mg/kg, ip measured after 30 mins by elevated plus-maze analysis; details: in vivo, 0.5 h
[5] = target: T2, Glucagon-like peptide 1 receptor (Rattus norvegicus) (UniProt P32301); experiment: Positive allosteric modulator activity at GLP-1R in rat INS1 beta-cells assessed potentiation of GLP-1(7-36)NH2 induced insulin secretion at 1 uM incubated for 30 mins in presence of 15 mM of glucose by ELISA; type: cell-based; details: filed as positive allosteric modulator
T2 sequence (whole entry): T1 sequence (P32301 whole entry)
Method in brief: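 Rat INS-1 cells held in glucose-free medium for 1.5 h (100,000 cells/well). […] Medium was centrifuged at 4 °C and secreted insulin measured by ELISA.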

## FC(F)(F)c1ccc(-c2noc(CN3CCCC(CN4CCOCC4)C3)n2)cc1 (stereo unspecified)
[1]
  EC50: 8 pM
[2]
  Activity: Non-Toxic
[3]
  Peff: Active
[4]
  Activity: Non-Toxic

## FC(F)(F)c1ccc(-c2noc(CN3CCCCC3CCc3ccccn3)n2)cc1 (stereo unspecified)
[5]
  Activity: Active

## NC(=O)C1CCN(Cc2nc(-c3ccc(C(F)(F)F)cc3)no2)CC1
[5]
  Activity: Active
